# Reference: ChEMBL document CHEMBL1122632, “Synthesis and antitumor activity of cis-dichloroplatinum (II)-N-aminated nucleoside complexes” (J Med Chem, 1984)
# “And” between values parts separate entries of the source, which are not always exact repeats. Equal values may be shown once.
# Assays:
# L1210 [1] = assay: In vitro inhibition of L1210 (murine leukemia) cell growth.; assay type: functional, cell-based, Mus musculus
# Outline: (§1)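 L1210 cells (10^5 in 1 mL) were grown in RPMI 1640 with 10% FCS and kanamycin, at 37 °C in CO2, for 48 h. Compounds were heated at 110 °C for 8 h, dissolved in medium and tested at ≥6 concentrations. Viability was scored by 0.17% Trypan blue exclusion against drug-free controls. IC50 was the concentration halving living cell number, taken from the log-probit dose-response curve.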
# L1210 [2] = assay: Median survival time (MST) of mice bearing L1210 cells was determined at a dose of 115 mg/kg x 2 days administered ip; Toxic.; assay type: functional, organism-based; design: dose 115 mg/kg; details: Mus musculus
# Outline: (§2)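 (BALB/c × DBA/2)F1 mice (20 g) were implanted ip with 10^4 L1210 cells. Compounds in saline (0.2 mL) were given ip on days 1 and 5; doses above 100 mg/kg were homogenized with Nikkol (7× by weight). Activity was scored as median survival time of treated mice and expressed as T/C, the ratio of treated to control median survival time.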
# L1210 [3] = assay: Median survival time (MST) of mice bearing L1210 cells was determined at a dose of 2 mg/kg x 2 days administered ip; Toxic.; assay type: functional, organism-based; design: dose 2 mg/kg; details: Mus musculus; outline: as §2
# L1210 [4] = assay: Ratio of median survival time of the mice bearing L1210 cells in treated(T) vs. control(C) at a dose of 900 mg/kg x 2 days; assay type: functional, organism-based; design: dose 900 mg/kg; details: Mus musculus; outline: as §2
# Mus musculus [5] = assay: Blood urea nitrogen values in ICR mice after intraperitoneal administration at an equivalent molar dose of the LD50 of […](13 mg/kg) on day 3; assay type: functional, organism-based
# Outline: (§3)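 ICR mice (25-30 weeks, 39 ± 4 g), 5-6 per group, given one ip dose of 0.043 mmol/kg, equimolar to 13 mg/kg cis-DDP. On days 3, 6 and 9, blood was drawn from the heart under ether anesthesia and stored frozen. BUN was measured later by a modified urease indophenol method. Results are mean ± SD, mg/100 mL blood, compared with untreated controls.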
# Mus musculus [6] = assay: Effect on kidney weight in ICR mice was determined after intraperitoneal administration on day 6; assay type: functional, organism-based
# Outline: (§4)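 ICR mice (25-30 weeks, 39 ± 4 g), 5-6 per group, given one ip dose of 0.043 mmol/kg, equimolar to 13 mg/kg cis-DDP. Body and kidney weights were taken on days 3, 6 and 9 and compared with untreated controls. Weights are paired, mean ± SD.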
# L1210 [7] = assay: Median survival time (MST) of mice bearing L1210 cells was determined at a dose of 100 mg/kg x 2 days administered ip.; assay type: functional, organism-based; design: dose 100 mg/kg; details: Mus musculus; outline: as §2
# Mus musculus [8] = assay: Effect on body weight in ICR mice was determined after intraperitoneal administration on day 6; assay type: functional, organism-based; outline: as §4
# Mus musculus [9] = assay: Effect on body weight in ICR mice was determined after intraperitoneal administration on day 9; assay type: functional, organism-based; outline: as §4
# Mus musculus [10] = assay: Effect on kidney weight in ICR mice was determined after intraperitoneal administration on day 9; assay type: functional, organism-based; outline: as §4
# L1210 [11] = assay: Ratio of median survival time of the mice bearing L1210 cells in treated(T) vs. control(C) at a dose of 300 mg/kg x 2 days; assay type: functional, organism-based; design: dose 300 mg/kg; details: Mus musculus; outline: as §2
# L1210 [12] = assay: Median survival time (MST) of mice bearing L1210 cells was determined at a dose of 10 mg/kg x 2 days administered ip.; assay type: functional, organism-based; design: dose 10 mg/kg; details: Mus musculus; outline: as §2
# L1210 [13] = assay: Median survival time (MST) of mice bearing L1210 cells was determined at a dose of 900 mg/kg x 2 days administered ip.; assay type: functional, organism-based; design: dose 900 mg/kg; details: Mus musculus; outline: as §2
# L1210 [14] = assay: Median survival time (MST) of mice bearing L1210 cells was determined at a dose of 600 mg/kg x 2 days administered ip.; assay type: functional, organism-based; design: dose 600 mg/kg; details: Mus musculus; outline: as §2
# Mus musculus [15] = assay: Effect on body weight in ICR mice was determined after intraperitoneal administration on day 3; assay type: functional, organism-based; outline: as §4
# L1210 [16] = assay: Median survival time (MST) of mice bearing L1210 cells was determined at a dose of 200 mg/kg x 2 days administered ip.; assay type: functional, organism-based; design: dose 200 mg/kg; details: Mus musculus; outline: as §2
# Mus musculus [17] = assay: Blood urea nitrogen values in ICR mice after intraperitoneal administration at an equivalent molar dose of the LD50 of […](13 mg/kg) on day 6; assay type: functional, organism-based; outline: as §3
# Mus musculus [18] = assay: Effect on kidney weight in ICR mice was determined after intraperitoneal administration on day 3; assay type: functional, organism-based; outline: as §4
# L1210 [19] = assay: Ratio of median survival time of the mice bearing L1210 cells in treated(T) vs. control(C) at a dose of 10 mg/kg x 2 days; assay type: functional, organism-based; design: dose 10 mg/kg; details: Mus musculus; outline: as §2
# L1210 [20] = assay: Median survival time (MST) of mice bearing L1210 cells was determined at a dose of 300 mg/kg x 2 days administered ip.; assay type: functional, organism-based; design: dose 300 mg/kg; details: Mus musculus; outline: as §2
# L1210 [21] = assay: Ratio of median survival time of the mice bearing L1210 cells in treated(T) vs. control(C) at a dose of 50 mg/kg x 2 days; assay type: functional, organism-based; design: dose 50 mg/kg; details: Mus musculus; outline: as §2
# L1210 [22] = assay: Ratio of median survival time of the mice bearing L1210 cells in treated(T) vs. control(C) at a dose of 200 mg/kg x 2 days; assay type: functional, organism-based; design: dose 200 mg/kg; details: Mus musculus; outline: as §2
# L1210 [23] = assay: Ratio of median survival time of the mice bearing L1210 cells in treated(T) vs. control(C) at a dose of 25 mg/kg x 2 days; assay type: functional, organism-based; design: dose 25 mg/kg; details: Mus musculus; outline: as §2
# L1210 [24] = assay: Ratio of median survival time of the mice bearing L1210 cells in treated(T) vs. control(C) at a dose of 100 mg/kg x 2 days; assay type: functional, organism-based; design: dose 100 mg/kg; details: Mus musculus; outline: as §2
# L1210 [25] = assay: Ratio of median survival time of the mice bearing L1210 cells in treated(T) vs. control(C) at a dose of 600 mg/kg x 2 days; assay type: functional, organism-based; design: dose 600 mg/kg; details: Mus musculus; outline: as §2
# Mus musculus [26] = assay: Blood urea nitrogen values in ICR mice after intraperitoneal administration at an equivalent molar dose of the LD50 of […](13 mg/kg) on day 9; assay type: functional, organism-based; outline: as §3
# L1210 [27] = assay: Median survival time (MST) of mice bearing L1210 cells was determined at a dose of 25 mg/kg x 2 days administered ip.; assay type: functional, organism-based; design: dose 25 mg/kg; details: Mus musculus; outline: as §2
# L1210 [28] = assay: Median survival time (MST) of mice bearing L1210 cells was determined at a dose of 50 mg/kg x 2 days administered ip.; assay type: functional, organism-based; design: dose 50 mg/kg; details: Mus musculus; outline: as §2
# L1210 [29] = assay: Median survival time (MST) of mice bearing L1210 cells was determined at a dose of 800 mg/kg x 2 days administered ip.; assay type: functional, organism-based; design: dose 800 mg/kg; details: Mus musculus; outline: as §2
# L1210 [30] = assay: Ratio of median survival time of the mice bearing L1210 cells in treated(T) vs. control(C) at a dose of 800 mg/kg x 2 days; assay type: functional, organism-based; design: dose 800 mg/kg; details: Mus musculus; outline: as §2
# Mus musculus [31] = assay: Blood urea nitrogen values in ICR mice after intraperitoneal administration at an equivalent molar dose of the LD50 of […](13 mg/kg) on day 9; All death; assay type: functional, organism-based; outline: as §3
# Mus musculus [32] = assay: Effect on body weight in ICR mice was determined after intraperitoneal administration on day 9; All death; assay type: functional, organism-based; outline: as §4
# L1210 [33] = assay: In vitro inhibitory effect on growth of L1210 cells; 1.5*10e-3; assay type: functional, cell-based; details: Mus musculus; outline: as §1
# L1210 [34] = assay: Median survival time (MST) of mice bearing L1210 cells was determined at a dose of 114 mg/kg x 2 days administered ip.; assay type: functional, Mus musculus
# Outline: (§5)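 (BALB/c x DBA/2)F1 mice, 20 g, implanted ip with 10^4 L1210 cells. Test samples in saline (0.2 mL) given ip on days 1 and 5 after tumor inoculation; doses above 100 mg/kg homogenized with Nikkol (7 times by weight) as vehicle. Activity from median survival time of treated group versus control group (T/C).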
# L1210 [35] = assay: Ratio of median survival time of the mice bearing L1210 cells in treated(T) vs. control(C) at a dose of 112 mg/kg x 2 days; assay type: functional, Mus musculus; outline: as §5
# L1210 [36] = assay: Median survival time (MST) of mice bearing L1210 cells was determined at a dose of 2 mg/kg x 2 days administered ip.; assay type: functional, Mus musculus; outline: as §5
# L1210 [37] = assay: Ratio of median survival time of the mice bearing L1210 cells in treated(T) vs. control(C) at a dose of 30 mg/kg x 2 days; assay type: functional, Mus musculus; outline: as §5
# [38] = Mus musculus, L1210, read-out: IC50
compound,measurement,setting,value
CISPLATIN [listing 1 of 2 here],IC50,L1210 [1]; l1210,0.19 µg/mL
same,IC50,"L1210 [1]; l1210, read-out: IC50",0.633 µM
3-amino-cytidine hydrochloridecis-DDP,MST,L1210 [2],Toxic
same,MST,L1210 [3],Toxic
3-aminotubercidin-dichloroplatinum (II),T/C,L1210 [4],156%
same,Blood urea nitrogen,Mus musculus [5],24 mg 100ml-1
same,Kidney weight,Mus musculus [6],686
same,MST,L1210 [7],11.5 days
same,Body weight,Mus musculus [8],39.4
same,Body weight,Mus musculus [9],40
same,Kidney weight,Mus musculus [10],750
same,T/C,L1210 [11],150%
same,MST,L1210 [12],9 days
same,MST,L1210 [13],12.5 days
same,MST,L1210 [14],12.5 days
same,Body weight,Mus musculus [15],38.4
same,MST,L1210 [16],11.5 days
same,Blood urea nitrogen,Mus musculus [17],22.8 mg 100ml-1
same,Kidney weight,Mus musculus [18],587
same,T/C,L1210 [19],112%
same,MST,L1210 [20],12 days
same,T/C,L1210 [21],131%
same,T/C,L1210 [22],144%
same,T/C,L1210 [23],125%
same,T/C,L1210 [24],144%
same,T/C,L1210 [25],156%
same,Blood urea nitrogen,Mus musculus [26],26.3 mg 100ml-1
same,MST,L1210 [27],10 days
same,MST,L1210 [28],10.5 days
5-amino-1-beta-D-ribofuranosylimidazole-4-carboxamide-dichloroplatinum (II),MST,L1210 [29],10 days
same,MST,L1210 [7],10 days
same,MST,L1210 [16],11 days
same,T/C,L1210 [21],100%
same,T/C,L1210 [22],122%
same,T/C,L1210 [23],100%
same,T/C,L1210 [24],111%
same,T/C,L1210 [30],125%
same,MST,L1210 [27],9 days
same,MST,L1210 [28],9 days
CISPLATIN [listing 2 of 2 here],Blood urea nitrogen,Mus musculus [5],37 mg 100ml-1
same,Kidney weight,Mus musculus [6],555
same,Body weight,Mus musculus [8],31
same,Body weight,Mus musculus [15],34
same,Blood urea nitrogen,Mus musculus [17],45.3 mg 100ml-1
same,Kidney weight,Mus musculus [18],599
same,Blood urea nitrogen,Mus musculus [31],All death
same,Body weight,Mus musculus [32],All death
Nc1ncnc2c1ccn2[C@@H]1O[C@H](CO)[C@@H](O)[C@H]1O [TUBERCIDIN],IC50,L1210 [1]; [38],0.018 µg/mL and 67.7 nM
N=c1ccn([C@@H]2O[C@H](CO)[C@@H](O)[C@@H]2O)c(=O)n1N,IC50,L1210 [33],1530 µM
same,MST,L1210 [34],10 days
same,T/C,L1210 [35],100%
same,MST,L1210 [36],9.5 days
same,T/C,L1210 [37],95%
same,IC50,L1210 [1]; [38],45 µg/mL
